This passage reports yeast fitness results from the RNAGym collection of RNA variant scans (doi:10.1126/science.aae0568).

B1: tRNA (parent)
chain: GUUCCGUUGGCGUAAUGGUAACGCGUCUCCCUCCUAAGGAGAAGACUGCGGGUUCGAGUCCCGUACGGAACG

Fewer inactive variants are shown than the library holds. Where only a bound is given, the exact number is not on record here.

This data set covers variants of B1. Briefly: yeast fitness relative to wild type (ratio to wild type); higher = fitter; tRNA-Arg(CCU), competitive growth, 37 C, YPD. In a few lines:
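Variants of the tRNA-Arg(CCU) gene, chemically synthesised with a 3% per-site mutation rate at 69 sites, were placed at the native genomic locus in Saccharomyces cerevisiae. The pooled strains were competed in YPD at 37°C for 24 hours in six parallel replicates. Gene amplicons from the start population and from each end population were read by 100-nucleotide paired-end sequencing. Darwinian fitness relative to wild type came from changes in genotype frequencies; genotypes needed ≥ 100 starting reads, and estimates < 0.5 were set to 0.5.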
Regarding GAUCCGUUGGCGUUAUGGUAACGCGUCUCCCUCCUAAGGAGAAGAUUGCGGGUUCGAGUCCCGUACGGAACG [U2A A14U C46U], the yeast fitness was determined as 0.595.

For the variant GAUCCGUUGGCGUACUGGUAACGCGUCUCCCUCCUAAGGAGAAGACUGCGGGUUCGACUCCCGUACGGAACG [U2A A15C G58C], the yeast fitness is no more than 0.5.

Regarding GAUCCGUUGGCGUAAUGGUCACGCGUCUCCCUCCUAAGGAGAAGACUGCGGGUUCGAGUCCCGUACGUAACG [U2A A20C G68U], the yeast fitness stood at 1.01.

As to GAUCCGUUGGCGUAGUGGUAACGCGUCUUCCUCCUAAGGAAAAGACUGCGGGUUCGAGUCCCGUACGGAACG [U2A A15G C29U G41A], the yeast fitness was no more than 0.5.

On to GAUCCGUUGGCGUGAUGGUAAGGCGUCUCGCUCCUAAGGAGAAGACAGCGGGUUCGAGUCCCGUACGGAACG [U2A A14G C22G C30G U47A], for which the yeast fitness is no more than 0.5.

As for GAUCCGUUGGCGUAUUCGUAACGCGUCUCCCUCCUAAGGAGAAGACUGCGAGUUCGAGUCCCGUACGGAACG [U2A A15U G17C G51A], the yeast fitness was no more than 0.5.

For GAUCCGUUGGCGUACUGGUAACGCGUCUCCCUCCUAAGGAGAAGACCGCGGGUUCGAGUCCCGUACGGAACG [U2A A15C U47C], the yeast fitness was no more than 0.5.

In the case of GAUCCGUUGGCGUACUGGUAACGCGUCUCGCUCCUAAGGAGAAGACUGCGGGUUCGAGUCCCGUACCGAACG [U2A A15C C30G G67C], the yeast fitness is no more than 0.5.

In the case of GAUCCGUUGGCGUGAUGGUAACGCCUCUCCCUCCUAAGGAGAAGACCCCGGGUUCGAGUCCCGUACGGAACG [U2A A14G G25C U47C G48C], the yeast fitness amounted to 0.573.

As for GAUCCGUUGGCGUUAUGGUAACGCGUCUCCCUCCUAAGGAGAAGACUGCGGGUUCGAGUCCCGUACGGAACG [U2A A14U], the yeast fitness amounted to 0.682.

In the case of GAUCCGUUGGCGUUAUGGUAGCGCGUCUCCCUCCUAAGGAGAAGAGUGCGGGUUCGUGUCCCGUAUGGAACG [U2A A14U A21G C46G A57U C66U], the yeast fitness came out at 0.56.

On to GAUCCGUUGGCGUCAUGGUAACGCGUCUCUCUCGUAAGGAGAAGUCUGCGGGUUCGAGUCCCGUACGGAACG [U2A A14C C30U C34G A45U], for which the yeast fitness was no more than 0.5.

On to GAUCCGUUGGCGUGAUGGUAACGCGUCUCCCUCCUAUGGAGAAGACUGCGGGUACGAGUCCCGUACGGAACG [U2A A14G A37U U54A], for which the yeast fitness was no more than 0.5.

Take GAUCCGUUGGCGUAAUGGUCACGCGUCUCCCUCCUAAGGAGAAGACUCCGGGUUCGAGUCCCGUACCGAACG [U2A A20C G48C G67C]: the yeast fitness is no more than 0.5.

GAUCCGUUGGCGUAAUGGUCACGCGUCUCCCUCCUAGGGAGAAGACUGCGGGUUCGAGUCCCGUACGGAACG [U2A A20C A37G]: the yeast fitness worked out at 0.529.

As for GAUCCGUUGGCGUCAUGGUAACGCGUCUCUCUCGUAAGGAGAAGACUGCGAGUUCGAGUCCCGUACGGAACG [U2A A14C C30U C34G G51A], the yeast fitness is no more than 0.5.

In the case of GAUCCGUUGGCGUAGUGGUAACGCGUCUCCCUCCUAUGGAGAAGACUGGGGGUUCGAGUCCCGUACGGAACG [U2A A15G A37U C49G], the yeast fitness is no more than 0.5.

On to GAUCCGUUGGCGUUAUGGUAACGCGUCUGCCUCCUAAGGAGAACACUGCGGGUUCGAGUCCCGUACGGAACG [U2A A14U C29G G44C], for which the yeast fitness stood at 0.534.

Regarding GAUCCGUUGGCGUAUUGGUAACGCGUUUCACUCCUAAGGACAAGACUGAGGGUUGGAGUCACGUACGGAACG [U2A A15U C27U C30A G41C C49A C55G C61A], the yeast fitness is no more than 0.5.

Consider GAUCCGUUGGCGUAGUGGUAACGCGUCUCCGUCCUAAGGUGAAGACUGCGGGUUCGAGUGCCGUACAGAACG [U2A A15G C31G A40U C60G G67A], for which the yeast fitness is no more than 0.5.

With GAUCCGUUGGCGUCAUGGUAACGCGUCUCCCUCCUAAGGAGAAGACUCCGGGUUCGAGUCCCGUACGGAACG [U2A A14C G48C], the yeast fitness was no more than 0.5.

Regarding GAUCCGUUGGCGUCAUGGUAACGCGUCUCUCUCGUAAGGAGAAGACUGCGGGUUCGAGUCCCGUACGGAACG [U2A A14C C30U C34G], the yeast fitness was no more than 0.5.

GAUCCGUUGGCGUAAUGGUCACGCGUCUCCCUCCUAAGGAGAAGACUGCGGGUUCGAGUCCCGUACGGCACG [U2A A20C A69C]: the yeast fitness turned out to be 0.78.

In the case of GAUCCGUUGGCGUCAUGGUGACGCGUCUCCCUCCUGAGGAGAAGACUGCGGGUUUGAGUCCCGUACGCAACG [U2A A14C A20G A36G C55U G68C], the yeast fitness is 0.595.

With GAUCCGUUGGCGUACUGGUAACGCGUCUCCCUCCUAAGGAGAAGACUGCGGGUUCGAGUCCCGUACGGCACG [U2A A15C A69C], the yeast fitness is no more than 0.5.

For GAUCCGUUGGCGUAUUGGUAACGCGUCUCCCUCAUAAGCCGAAGACUGCGGGUUCCAGUCGGGUACGCAACG [U2A A15U C34A G39C A40C G56C C61G C62G G68C], the yeast fitness was no more than 0.5.

Regarding GAUCCGUUGGCGUCAUGGUAACGCGUCUCCCUCCUAAGGAGAAGACUGCAGGUUCGAGUCCCCUACGGAACG [U2A A14C G50A G63C], the yeast fitness is no more than 0.5.

Turning to GAUCCGUUGGCGUUAUGGUAACGUGUCUCCCGCCUAAGGAGAAGACUGCGGGUUCGAGUCCCGUACGGAACG [U2A A14U C24U U32G], the yeast fitness is 0.672.

GAUCCGUUGGCGUACUGGUAACGCGUCUCGCUCCUAAGGAGAAGACUGCGGGUUCGAGUCCCGUACGGAACG [U2A A15C C30G]: the yeast fitness is no more than 0.5.

With GAUCCGUUGGCGUAAUGGUCACGCGUUUCCCUCCUAAGGAGAAGACUGCGGGUUCGACUCCCGUACGGCACG [U2A A20C C27U G58C A69C], the yeast fitness is no more than 0.5.

With GAUCCGUUGGCGUAAUGGUCACGCGUCUCCCUCCUAAGGAGAAGACUGCGGGUUUGAGUCCCGUACGGAACG [U2A A20C C55U], the yeast fitness turned out to be 0.582.

GAUCCGUUGGCGUAAUGGUGACGGGUCUCGCUCCUAAGGAGAAGACUGCGGGUUCGAGUCCCGUACGGAACG [U2A A20G C24G C30G]: the yeast fitness is no more than 0.5.

As for GAUCCGUUGGCGUAAUGGUGACGCGUCUCCCUCCUAAGGAGAAGACUGCGGGUUCGAGUCCCGUACGGAACG [U2A A20G], the yeast fitness was found to be 0.838.

On to GAUCCGUUGGCGUAAUGGUCACGCGUCUCCCUCCUAAGGAGAAGACUGCGGGUUCGAGUCCCGUACGGAACG [U2A A20C], for which the yeast fitness came out at 0.928.

As for GAUCCGUUGGCGUAAUGGUGACGCGUCUCCCUCCUAAGGAGAAGACUGCGGGUUCGAGUCCCGUACGGCACG [U2A A20G A69C], the yeast fitness worked out at 0.688.

In the case of GAUCCGUUGGCGUAAUGGUCACGCGUCUCCCUCCUAAGGGGAAGACUGCGGGUUCGAGUCCCGUACGGAACG [U2A A20C A40G], the yeast fitness was found to be 0.633.

For the variant GAUCCGUUGGCGUACUGGUAACGCGUCUCCCUCCUAAGGAGAAGACUGCGGGUUCGAGUCCCGUACGGAACG [U2A A15C], the yeast fitness was 0.685.

For the variant GAUCCGUUGGCGUAUUGGUAACGCGUCUCCCUCCUAAGGAGAAGACUGCGGGUUCGAGUCCCGUACGGAACG [U2A A15U], the yeast fitness turned out to be 0.753.
